Experiment [1] addresses Acetylcholinesterase (Electrophorus electricus) (UniProt O42275). Kind of experiment: Mixed type inhibition of Electrophorus electricus AChE by Lineweaver-Burk plot analysis. Summed up:
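Ellman kinetics at 30 °C in pH 8.0 Tris-HCl with DTNB. Enzyme plus inhibitor (3 concentrations and a water blank) was preincubated for 20 min, then ATChI was added at 0.9375, 0.625, 0.325 or 0.1875 mM. A415 was read every minute for 30 min, in triplicate. Mode, Ki and Ki' came from Lineweaver-Burk, Dixon and Cornish-Bowden plots.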

Experiment [2] relates to Candida antarctica. Kind of experiment: Inhibition of Candida antarctica lipase at 40 uM using 4-NA as substrate preincubated for 20 mins before the addition of substrate. Summed up:
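Candida antarctica lipase (stock 2.003 U/ml) in 50 mM Tris-HCl pH 8.0, preincubated with compound at 37 °C for 20 min. Reaction started with 4-NA; absorbance at 415 nm followed at 37 °C for 10 min at 1 min intervals. Relative inhibition taken as the ratio of linear-range slopes, compound over blank.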

The next experiment addresses Cholinesterase (Equus caballus, UniProt P81908). Kind of experiment: Inhibition of equine serum BChE using butyrylthiocholine iodide as substrate preincubated for 20mins before the addition of substrate by Ellman's method. The settings on record: for Ki: read-out: Ki. In general terms: DTNB colorimetry detects thiols as they appear.
The target in a further experiment is Acetylcholinesterase (Electrophorus electricus, UniProt O42275). Kind of experiment: Inhibition of Electrophorus electricus AChE using acetylthiocholine iodide as substrate preincubated for 20mins before the addition of substrate by Ellman's method. The note with it: for Ki: read-out: Ki.
Experiment [3] addresses Carbonic anhydrase 2 (Bos taurus) (UniProt P00921). Kind of experiment: Inhibition of bovine erythrocte carbonic anhydrase 2 at 40 uM.
The target in experiment [4] is Cholinesterase (Equus caballus) (UniProt P81908). Kind of experiment: Inhibition of equine serum BChE at 40 uM using butyrylthiocholine iodide as substrate preincubated for 20mins before the addition of substrate by Ellman's method. Summed up:
(§1)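 Ellman assay: enzyme in Tris-HCl pH 8.0 with NaN3, plus DTNB (3 mM stock with NaCl and MgCl2), was preincubated with compound at 30 °C for 20 min. Thiocholine substrate was then added and absorbance at 415 nm recorded at 30 °C for 30 min at 1-min intervals, in triplicate. Residual DMSO below 0.5%.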

The target of experiment [5] is Acetylcholinesterase (Electrophorus electricus) (UniProt O42275). The settings on record: 40 uM.
For experiment [6], the target named is Cholinesterase (Equus caballus) (UniProt P81908). Kind of experiment: Inhibition of equine serum BChE at 10 uM using butyrylthiocholine iodide as substrate preincubated for 20mins before the addition of substrate by Ellman's method. Summed up: as §1
For experiment [7], the system named is Candida antarctica. Kind of experiment: Inhibition of Candida antarctica lipase at 10 uM using 4-NA as substrate preincubated for 20 mins before the addition of substrate. Summed up: (§2)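 Candida antarctica lipase in 50 mM Tris-HCl pH 8.0 was preincubated with compound at 37 °C for 20 min. Reaction started with 4-NA ([…] as added). Absorbance at 415 nm was read kinetically at 37 °C for 10 min at 1-min intervals. Relative inhibition was taken as the ratio of linear-range slopes, compound over blank.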

For experiment [8], the target named is Carbonic anhydrase 2 (Bos taurus) (UniProt P00921). Kind of experiment: Inhibition of bovine erythrocte carbonic anhydrase 2 at 10 uM.
The target in experiment [9] is Acetylcholinesterase (Electrophorus electricus) (UniProt O42275). The note with it: 10 uM.
The target of experiment [10] is Cholinesterase (Equus caballus) (UniProt P81908). Kind of experiment: Inhibition of equine serum BChE at 5 uM using butyrylthiocholine iodide as substrate preincubated for 20mins before the addition of substrate by Ellman's method. The procedure, abridged:
as §1

The subject of experiment [11] is Candida antarctica. Kind of experiment: Inhibition of Candida antarctica lipase at 5 uM using 4-NA as substrate preincubated for 20 mins before the addition of substrate. The procedure, abridged:
as §2

For experiment [12], the target named is Acetylcholinesterase (Electrophorus electricus) (UniProt O42275). Kind of experiment: Inhibition of Electrophorus electricus AChE at 5 uM using acetylthiocholine iodide as substrate preincubated for 20mins before the addition of substrate by Ellman's method. The procedure, abridged: as §1
Experiment [13] has as its target Carbonic anhydrase 2 (Bos taurus) (UniProt P00921). Kind of experiment: Inhibition of bovine erythrocte carbonic anhydrase 2 at 5 uM.
Experiment [14] has as its system Candida antarctica. Kind of experiment: Inhibition of Candida antarctica lipase at 3 uM using 4-NA as substrate preincubated for 20 mins before the addition of substrate. The procedure, abridged: as §2
For experiment [15], the target named is Carbonic anhydrase 2 (Bos taurus) (UniProt P00921). Kind of experiment: Inhibition of bovine erythrocte carbonic anhydrase 2 at 3 uM.
In experiment [16] the target is Acetylcholinesterase (Electrophorus electricus) (UniProt O42275). Kind of experiment: Inhibition of Electrophorus electricus AChE at 3 uM using acetylthiocholine iodide as substrate preincubated for 20mins before the addition of substrate by Ellman's method. The procedure, abridged: as §1
The target in experiment [17] is Cholinesterase (Equus caballus) (UniProt P81908). Kind of experiment: Inhibition of equine serum BChE at 3 uM using butyrylthiocholine iodide as substrate preincubated for 20mins before the addition of substrate by Ellman's method. The procedure, abridged:
as §1

Experiment [18] has the same target. Kind of experiment: Mixed type inhibition of equine serum BChE by Lineweaver-Burk plot analysis.
A short description of experiment [19]: Cytotoxic activity against mouse NIH/3T3 cells by SRB assay. Format: cell-based. The note with it: NIH3T3. The procedure, abridged:
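Mouse embryonic fibroblasts grown as monolayers in RPMI 1640 with 10% heat-inactivated FBS and penicillin/streptomycin at 37 °C under 5% CO2. Cytotoxicity read by photometric sulforhodamine-B microculture colorimetric assay, reported as IC50.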
For orientation: In SRB staining, fixed cells bind dye roughly in proportion to their protein.

13 molecules from ChEMBL document CHEMBL3779826, “Converting maslinic acid into an effective inhibitor of acylcholinesterases” (Eur J Med Chem, 2015) can be followed below.

Usually inhibition stands for the percentage by which the read-out fell short of the control. By Ki is commonly meant a measure of affinity in units of concentration, obtained from inhibition or displacement. The IC50 is the concentration that gives 50% inhibition. The low end stands for greater potency in that assay, the high end for weaker potency in that assay.

Sequence of Carbonic anhydrase 2 (Bos taurus) (P00921 2-260 limits assumed): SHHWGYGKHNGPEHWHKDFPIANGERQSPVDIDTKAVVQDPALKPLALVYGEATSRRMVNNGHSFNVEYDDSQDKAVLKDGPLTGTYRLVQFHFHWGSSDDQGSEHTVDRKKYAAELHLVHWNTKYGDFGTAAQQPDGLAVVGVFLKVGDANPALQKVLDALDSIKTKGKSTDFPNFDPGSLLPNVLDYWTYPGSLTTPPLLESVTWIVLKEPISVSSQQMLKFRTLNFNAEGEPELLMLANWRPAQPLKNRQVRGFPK
Sequence of Acetylcholinesterase (O42275 whole entry): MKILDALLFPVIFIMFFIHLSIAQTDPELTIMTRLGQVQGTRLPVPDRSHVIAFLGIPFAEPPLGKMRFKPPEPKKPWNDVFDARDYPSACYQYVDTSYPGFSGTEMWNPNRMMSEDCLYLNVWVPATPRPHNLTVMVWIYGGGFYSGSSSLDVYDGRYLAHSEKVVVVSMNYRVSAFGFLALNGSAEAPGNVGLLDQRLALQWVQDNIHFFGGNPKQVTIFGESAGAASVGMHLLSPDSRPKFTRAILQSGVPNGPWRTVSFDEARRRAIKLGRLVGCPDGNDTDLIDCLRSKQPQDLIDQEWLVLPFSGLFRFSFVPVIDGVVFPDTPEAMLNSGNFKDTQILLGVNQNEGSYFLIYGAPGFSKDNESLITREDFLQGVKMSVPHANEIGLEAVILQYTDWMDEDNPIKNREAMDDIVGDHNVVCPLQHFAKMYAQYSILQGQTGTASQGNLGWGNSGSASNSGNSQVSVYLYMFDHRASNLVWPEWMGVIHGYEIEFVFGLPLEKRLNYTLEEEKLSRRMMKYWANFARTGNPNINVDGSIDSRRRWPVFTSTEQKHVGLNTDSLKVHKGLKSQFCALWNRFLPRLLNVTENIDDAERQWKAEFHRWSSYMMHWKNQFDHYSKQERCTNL
Sequence of Cholinesterase (P81908 whole entry): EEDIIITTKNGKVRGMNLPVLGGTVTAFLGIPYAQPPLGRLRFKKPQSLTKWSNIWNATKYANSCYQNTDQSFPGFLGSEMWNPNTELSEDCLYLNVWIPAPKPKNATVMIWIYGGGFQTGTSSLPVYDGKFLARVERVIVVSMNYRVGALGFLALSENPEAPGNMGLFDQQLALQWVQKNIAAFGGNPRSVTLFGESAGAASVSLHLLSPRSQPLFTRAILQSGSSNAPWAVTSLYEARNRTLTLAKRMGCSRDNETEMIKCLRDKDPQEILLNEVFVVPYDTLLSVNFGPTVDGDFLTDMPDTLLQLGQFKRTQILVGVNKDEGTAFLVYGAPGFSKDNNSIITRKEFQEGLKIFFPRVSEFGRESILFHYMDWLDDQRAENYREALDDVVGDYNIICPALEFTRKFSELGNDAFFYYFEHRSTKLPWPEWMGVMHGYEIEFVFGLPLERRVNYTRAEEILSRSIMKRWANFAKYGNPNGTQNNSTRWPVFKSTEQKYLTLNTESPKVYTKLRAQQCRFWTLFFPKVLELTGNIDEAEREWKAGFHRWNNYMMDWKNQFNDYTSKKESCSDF
Sequence of Cholinesterase (Equus caballus) (P81908 whole entry): as above
Sequence of Acetylcholinesterase (Electrophorus electricus) (O42275 24-633 limits assumed): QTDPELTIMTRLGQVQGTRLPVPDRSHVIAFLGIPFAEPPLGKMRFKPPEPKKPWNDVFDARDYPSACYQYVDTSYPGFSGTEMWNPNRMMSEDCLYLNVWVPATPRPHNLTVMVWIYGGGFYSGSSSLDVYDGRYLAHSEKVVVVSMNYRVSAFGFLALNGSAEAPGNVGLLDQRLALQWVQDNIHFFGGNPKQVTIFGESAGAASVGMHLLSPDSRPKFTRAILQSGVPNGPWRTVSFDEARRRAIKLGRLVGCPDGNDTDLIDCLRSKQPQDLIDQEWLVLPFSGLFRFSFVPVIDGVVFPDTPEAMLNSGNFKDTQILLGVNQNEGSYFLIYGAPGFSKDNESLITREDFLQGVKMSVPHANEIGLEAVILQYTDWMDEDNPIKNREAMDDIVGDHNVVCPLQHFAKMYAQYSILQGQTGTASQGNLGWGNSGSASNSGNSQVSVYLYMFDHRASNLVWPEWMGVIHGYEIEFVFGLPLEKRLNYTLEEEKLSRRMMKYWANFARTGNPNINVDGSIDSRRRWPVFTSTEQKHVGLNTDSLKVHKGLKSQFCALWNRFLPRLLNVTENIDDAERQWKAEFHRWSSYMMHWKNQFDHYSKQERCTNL

As to `CC1(C)CC[C@]2(C(=O)OC/C=C\CCl)CC[C@]3(C)C(=CC[C@@H]4[C@@]5(C)C[C@@H](O)[C@H](O)C(C)(C)[C@@H]5CC[C@]43C)[C@@H]2C1`, the Kiuc in experiment [1] was 9.38 µM. The inhibition was 0% with Candida antarctica [2], 1% in experiment [3], 7% in experiment [4] and 79% in [5]. In addition, the inhibitory constant (Ki) on Cholinesterase is > 80 µM; at Acetylcholinesterase it was 22.5 µM. In addition, on Acetylcholinesterase, the IC50 was found to be 17.6 µM.
For the molecule `CC1(C)CC[C@]2(C(=O)OCCCI)CC[C@]3(C)C(=CC[C@@H]4[C@@]5(C)C[C@@H](O)[C@H](O)C(C)(C)[C@@H]5CC[C@]43C)[C@@H]2C1`, the inhibition in experiment [6] is 0%; in the experiment with Candida antarctica [7], 0%; in experiment [8], 6%; in experiment [9] it was 51%. The molecule further came in with a Kiuc in experiment [1] of 13.4 µM. For the same molecule, the Ki on Cholinesterase is > 20 µM; at Acetylcholinesterase it was 6.01 µM. Moreover, it took 10.3 µM to reach half-maximal inhibition on Acetylcholinesterase (IC50).
Regarding `CC1(C)CC[C@]2(C(=O)OCCCCCl)CC[C@]3(C)C(=CC[C@@H]4[C@@]5(C)C[C@@H](O)[C@H](O)C(C)(C)[C@@H]5CC[C@]43C)[C@@H]2C1`, the results for the inhibition constant (Ki) on Cholinesterase and on Acetylcholinesterase were > 10 µM and 1.68 µM, respectively. Further, the inhibition in [10] amounted to 0%; in the experiment on Candida antarctica [11] it was 0%; in [12], 79%; in [13], 0%. Further, on Acetylcholinesterase, half-maximal inhibition (IC50) was put at 10.5 µM.
In turn, `CCCOC(=O)[C@]12CCC(C)(C)C[C@H]1C1=CC[C@@H]3[C@@]4(C)C[C@@H](O)[C@H](O)C(C)(C)[C@@H]4CC[C@@]3(C)[C@]1(C)CC2` yielded a Kiuc in experiment [1] of 15.4 µM. Moreover, the values for the Ki at Cholinesterase and at Acetylcholinesterase were > 6 µM and 16.9 µM, respectively. This molecule also displayed an IC50 at Acetylcholinesterase of 8.76 µM. Also, the inhibition in the experiment on Candida antarctica [14] came out at 0%; in experiment [15] it was 0%; in [16] it was 56%; in experiment [17], 0%.
Consider `CC1(C)CC[C@]2(C(=O)O)CC[C@]3(C)C(=CC[C@@H]4[C@@]5(C)C[C@H](O)[C@H](O)C(C)(C)[C@@H]5CC[C@]43C)[C@@H]2C1` [AUGUSTIC ACID], for which, on Cholinesterase, half-maximal inhibition (IC50) was put at 16.6 µM and the Ki is 35.6 µM. The Ki on Acetylcholinesterase is > 30 µM. The molecule also displayed a Kiuc in experiment [18] of 10.6 µM.
The molecule `COC(=O)[C@]12CCC(C)(C)C[C@H]1C1=CC[C@@H]3[C@@]4(C)C[C@@H](O)[C@H](OS(N)(=O)=O)C(C)(C)[C@@H]4CC[C@@]3(C)[C@]1(C)CC2` registered a Kiuc in experiment [1] of 38.6 µM. Further, the inhibition constant (Ki) at Cholinesterase was > 20 µM. On Acetylcholinesterase, 21.3 µM corresponded to half-maximal inhibition (IC50) and the Ki was 20.5 µM.
`COc1ccc(COC(=O)[C@]23CCC(C)(C)C[C@H]2C2=CC[C@@H]4[C@@]5(C)C[C@@H](O)[C@H](O)C(C)(C)[C@@H]5CC[C@@]4(C)[C@]2(C)CC3)cc1`: in experiment [1], the Kiuc turned out to be 69.6 µM. Besides, the Ki on Cholinesterase was > 100 µM; at Acetylcholinesterase it was 6.49 µM.
Regarding `CC1(C)CC[C@]2(C(=O)O)CC[C@]3(C)C(=CC[C@@H]4[C@@]5(C)C[C@@H](O)[C@H](O)C(C)(C)[C@@H]5CC[C@]43C)[C@@H]2C1` [MASLINIC ACID], the inhibition constant (Ki) at Cholinesterase and on Acetylcholinesterase was > 100 µM in each case. This molecule registered a half-maximal inhibitory concentration (IC50) in experiment [19] of 16.6 µM.
Regarding `C#CCCOC(=O)[C@]12CCC(C)(C)C[C@H]1C1=CC[C@@H]3[C@@]4(C)C[C@@H](O)[C@H](O)C(C)(C)[C@@H]4CC[C@@]3(C)[C@]1(C)CC2`, in [1], the Kiuc worked out at 32.5 µM. Further, the figures for the Ki at Cholinesterase and on Acetylcholinesterase were > 20 µM and 6.76 µM, respectively. Moreover, 11.7 µM corresponded to half-maximal inhibition at Acetylcholinesterase (IC50).
In turn, `CCCCCCOC(=O)[C@]12CCC(C)(C)C[C@H]1C1=CC[C@@H]3[C@@]4(C)C[C@@H](O)[C@H](O)C(C)(C)[C@@H]4CC[C@@]3(C)[C@]1(C)CC2` came in with a Kiuc in [1] of 5.11 µM. Moreover, the inhibition constant Ki on Cholinesterase was > 6 µM; at Acetylcholinesterase, 4.78 µM. At Acetylcholinesterase, this molecule registered an IC50 of 4.38 µM. In addition, the inhibition with Candida antarctica [14] is 0%; in experiment [15], 0%; in [16], 62%; in experiment [17] it was 0%.
Molecule `CC1(C)CC[C@]2(C(=O)OCc3ccc(Cl)cc3Cl)CC[C@]3(C)C(=CC[C@@H]4[C@@]5(C)C[C@@H](O)[C@H](O)C(C)(C)[C@@H]5CC[C@]43C)[C@@H]2C1` had a Kiuc in [1] of 9.24 µM. The Ki at Cholinesterase was > 6 µM; at Acetylcholinesterase it was 2.03 µM. In addition, the values for the IC50 (in experiment [19]; at Acetylcholinesterase) were 17.3 µM and 4.63 µM, respectively. For the same molecule, the inhibition in the experiment with Candida antarctica [14] was found to be 0%; in experiment [15], 0%; in experiment [16], 43%; in experiment [17] it was 0%.
`CCOC(=O)[C@]12CCC(C)(C)C[C@H]1C1=CC[C@@H]3[C@@]4(C)C[C@@H](O)[C@H](O)C(C)(C)[C@@H]4CC[C@@]3(C)[C@]1(C)CC2`: the Kiuc in experiment [1] came out at 4.67 µM. Besides, the Ki on Cholinesterase is > 14 µM. On Acetylcholinesterase, it took 4.68 µM to reach half-maximal inhibition (IC50) and the inhibition constant Ki was determined as 3.49 µM.
For the molecule `CC1(C)CC[C@]2(C(=O)OCCCBr)CC[C@]3(C)C(=CC[C@@H]4[C@@]5(C)C[C@@H](O)[C@H](O)C(C)(C)[C@@H]5CC[C@]43C)[C@@H]2C1`, the Kiuc in experiment [1] was 24.4 µM. In addition, the inhibition in the experiment on Candida antarctica [2] came out at 18%; in [3], 1%; in experiment [4], 16%; in experiment [5], 39%. The Ki is > 80 µM at Cholinesterase and 34.9 µM on Acetylcholinesterase. On Acetylcholinesterase, this molecule had a half-inhibitory concentration (IC50) of 31.2 µM.
